# Test results published in article PMC6057249 (The Indian Journal of Medical Research, 2018).
# Several values for one entry are separate records, joined by “and”; a condition that tells them apart may be missing. Equal entries are not always repeated. Where two headings read alike, the source gives them in different places. Bridge positions count the residues as written; N and C are the ends. Square brackets hold non-standard residues; d marks the D form. Peptide text beside a SMILES is read from it. * marks the point of attachment. X1 = CC[C@H](C)CCCCC(=O)*; Dab = NCC[C@H](N)C(=O)O
# Legend:
# [1] = stored plasma samples; to be estimated within four months; ref [17]; cited from earlier work
# [2] = cited from earlier work
# [3] = format: in vivo, human; details: for AUC after 5th dose: individual patients, steady state, plasma, AUC0-8; for average steady-state concentration (Css, avg) of formed colistin, median: six patients receiving 2 MU q8h, no loading dose
# Method in brief: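 CMS was given by 1-h i.v. infusion every 8 h. Heparinized venous blood was drawn pre-dose, at end of infusion, then 30 min and 1.5, 2, 4, 6, 8 h after dose 1 and dose 5 (steady state). Plasma (200 μl) was stored at −80°C. CMS was acid-hydrolysed (5% formic acid, 30 min), and colistin A+B were quantified by UHPLC-MS/SRM against a reserpine internal standard. Values are total colistin, with outliers omitted.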
# [4] = system: Acinetobacter baumannii; assay: MIC for colistin by E-test; format: cell-based; details: isolate of the individual patient
# Method in brief: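 Organisms came from positive cultures of ICU patients with MDR Gram-negative bloodstream infection and were identified and susceptibility-tested. Colistin MIC for each patient's isolate was determined by E-test per the manufacturer's instructions.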
# [5] = system: MDR Gram-negative infections; assay: Bacteriological profile and clinical outcome of patients on colistin monotherapy; format: in vivo, human; details: 1-2 MU i.v. every 8 h
# Method in brief: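 ICU patients >12 yr with normal renal function and bloodstream infection by an MDR Gram-negative organism susceptible only to colistin. They received colistin monotherapy as CMS by 1-h i.v. infusion every 8 h, without a loading dose, for […]. Follow-up cultures were taken. Exclusions were expected survival <72 h, pregnancy, burns >20% of body surface, and cystic fibrosis.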
Compound,stability in stored samples (conversion of CMS to colistin) [1],"apparent terminal t1/2 ([2]; 2 MU dosage regimen, ref Imberti et al [10]) [h]","t1/2 ([2]; after 2.8 MU dosage, ref Markou et al [11]) [h]","Vd ([2]; cystic fibrosis patients, single dose, ref [17])","Vd ([2]; cystic fibrosis patients, steady state, ref [17])","Vd ([2]; other Indian study, after both the single dose and at steady state, ref [7])","Vd ([2]; other studies, ref [10]) [L/kg]","terminal half-life, range ([3]; 2 MU i.v. every 8 h, after 1st dose) [h]","terminal half-life, range ([3]; 2 MU i.v. every 8 h, after 5th dose) [h]",AUC after 5th dose ([3]; 1 MU i.v. every 8 h),AUC after 5th dose ([3]; 2 MU i.v. every 8 h),Vd for a majority of patients ([3]; patients of this study),"average steady-state concentration (Css, avg) of formed colistin, median ([3]; after 1st dose) [ng/mL]","average steady-state concentration (Css, avg) of formed colistin, median ([3]; after 5th dose) [ng/mL]",MIC [4] [µg/mL],follow up cultures ([5]; all nine patients),patients who did not survive ([5]; nine patients) [per cent]
colistin methanesulphonate [CMS],unstable,–,–,–,–,–,–,–,–,–,–,–,–,–,–,–,–
CC[C@H](C)CCCCC(=O)N[C@@H](CCN)C(=O)N[C@H](C(=O)N[C@@H](CCN)C(=O)N[C@H]1CCNC(=O)[C@H]([C@@H](C)O)NC(=O)[C@H](CCN)NC(=O)[C@H](CCN)NC(=O)[C@H](CC(C)C)NC(=O)[C@@H](CC(C)C)NC(=O)[C@H](CCN)NC1=O)[C@@H](C)O [colistin] (X1-[Dab]T[Dab][Dab][Dab][dL]L[Dab][Dab]T; lactam 4-C),–,5.9 ± 2.6,7.4 ± 1.7,0.09 (0.02) l/kg,0.09 (0.03) l/kg,0.3 (0.2-0.5) l/kg,1.5 ± 1.1,4.7 to 9.84,2.72 to 8.5,5.4 mg·h/L and 8.5 mg·h/L and 3.5 mg·h/L,15.8 mg·h/L and 6.0 mg·h/L and 4.4 mg·h/L,more than 1.0 l/kg,570,720,0.125,sterile,30
